Experimental findings from article PMC3553303 (Biochemical pharmacology, 2012) are described below.

The term Ki denotes the dissociation constant of the complex between target and ligand, obtained from inhibition or displacement. What is called EC50 is the midpoint of the concentration-response curve.

Assay [1] addresses bombesin receptor (BB2) (Homo sapiens, UniProt P30550). Type of assay: binding. The settings on record: read-out: Ki, displacement of [125I][Tyr4]bombesin; PC3 cells.
Assay [2] concerns human neutrophils. Briefly: Neutrophil chemotaxis assay. Type of assay: cell-based. The settings on record: read-out: Neutrophils Chemotaxis EC50, N.A. = non-active.
Assay [3] addresses T1, FPR2 (Homo sapiens, UniProt P25090).
T1 sequence (P25090 1-351): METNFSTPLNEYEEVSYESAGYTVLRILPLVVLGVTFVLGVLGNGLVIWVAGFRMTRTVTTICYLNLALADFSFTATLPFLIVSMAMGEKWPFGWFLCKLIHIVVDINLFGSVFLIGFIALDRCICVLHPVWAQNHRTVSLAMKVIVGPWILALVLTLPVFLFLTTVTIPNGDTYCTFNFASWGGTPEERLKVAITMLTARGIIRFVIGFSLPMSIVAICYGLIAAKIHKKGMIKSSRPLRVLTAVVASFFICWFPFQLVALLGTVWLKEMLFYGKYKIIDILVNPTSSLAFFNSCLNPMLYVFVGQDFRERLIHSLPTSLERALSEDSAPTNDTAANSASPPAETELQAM
Kind of assay: Ca2+ mobilization in FPR2-HL-60 cells. Type of assay: cell-based. The settings on record: percentage of the response induced by 5 nM WKYMVM.

For assay [4], the target named is T2, FPR1 (Homo sapiens, UniProt P21462).
T2 sequence (P21462 1-350): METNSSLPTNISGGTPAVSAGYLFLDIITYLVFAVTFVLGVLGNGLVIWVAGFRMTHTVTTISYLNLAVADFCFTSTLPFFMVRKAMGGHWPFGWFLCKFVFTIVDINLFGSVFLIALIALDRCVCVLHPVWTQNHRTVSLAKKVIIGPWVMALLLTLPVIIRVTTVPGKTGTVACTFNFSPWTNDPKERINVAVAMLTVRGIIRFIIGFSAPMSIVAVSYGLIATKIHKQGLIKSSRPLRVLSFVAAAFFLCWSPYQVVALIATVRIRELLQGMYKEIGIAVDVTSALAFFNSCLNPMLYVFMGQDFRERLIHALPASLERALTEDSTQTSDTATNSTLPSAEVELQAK
Kind of assay: PathHunter β-arrestin recruitment, FPR1-CHO-K1 cells. Type of assay: cell-based. The settings on record: read-out: β-arrestin recruitment EC50. A general note: Activated receptors often draw arrestin, which recruitment assays turn into a signal.

Assay [5] deals with T1, FPR2. Kind of assay: PathHunter β-arrestin recruitment, FPR2-CHO-K1 cells. Type of assay: cell-based. The settings on record: read-out: β-arrestin recruitment EC50. In a few lines: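 The assay used the PathHunter enzyme-fragment complementation format in FPR2-transfected CHO-K1 cells. Thawed cells were plated at 5000/well in the kit medium and held 48 h at 37 °C with 5% CO2. Test compound was serially diluted at constant DMSO and added for 90 min at 37 °C, then detection reagent for 60 min at room temperature. Chemiluminescence was read.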

The target in assay [6] is T2, FPR1. Kind of assay: Ca2+ mobilization in FPR1-HL-60 cells. The assay is classed as cell-based. The settings on record: percentage of the response induced by 5 nM fMLF.

Chain of bombesin receptor (BB2) (P30550 whole entry): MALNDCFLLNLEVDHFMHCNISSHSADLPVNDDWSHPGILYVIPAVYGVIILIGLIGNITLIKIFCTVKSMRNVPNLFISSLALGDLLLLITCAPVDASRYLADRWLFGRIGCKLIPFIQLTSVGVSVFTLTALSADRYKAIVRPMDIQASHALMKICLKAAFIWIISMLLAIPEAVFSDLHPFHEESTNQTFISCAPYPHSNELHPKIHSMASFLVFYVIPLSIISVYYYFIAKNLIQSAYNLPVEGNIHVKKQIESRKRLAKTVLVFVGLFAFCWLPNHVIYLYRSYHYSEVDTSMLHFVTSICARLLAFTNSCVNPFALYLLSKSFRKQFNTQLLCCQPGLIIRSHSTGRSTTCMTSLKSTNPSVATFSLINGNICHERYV

For `COc1ccc(C2(CNC(=O)[C@](C)(Cc3c[nH]c4ccccc34)NC(=O)Nc3ccc([N+](=O)[O-])cc3)CCCCC2)nc1` [PD176252], the Ki in assay [1] amounted to 66 nM. Also, the EC50 is 810 ± 220 nM in assay [2], 3800 ± 1100 nM in assay [4] and 8800 ± 2000 nM in assay [5]. For the same molecule, the “Ca2+ Mobilization in HL-60 cells FPR2 Efficacy” value in assay [3] is given as 90%. Besides, in assay [6], the “Ca2+ Mobilization in HL-60 cells FPR1 Efficacy” value is reported as 100%.

With `C[C@@](Cc1c[nH]c2ccccc12)(NC(=O)Nc1ccc([N+](=O)[O-])cc1)C(=O)NCC1(c2ccccn2)CCCCC1` [PD168368], the EC50 came to 700 ± 150 nM in assay [2] and 11100 ± 2800 nM in assay [5]. The “Ca2+ Mobilization in HL-60 cells FPR2 Efficacy” value in assay [3] is 75%.
